Measured values reported in publication PMC3124385 (Clinical pharmacology and therapeutics, 2011).
Like-named read-outs stand apart in the source and are kept apart here. Starred links: 1 amine or outer side, 2 acyl side, 3 side chain; linkers in the order of their positions; H or OH if unused. Positions of bridges follow the written chain, without caps; N, C: chain ends. Non-standard residues stand in square brackets, D forms with d. Residues, ends and D or L forms follow the SMILES beside them. *: point of attachment. pTerphenylCO(4''-OnC5H11) = CCCCCOc1ccc(-c2ccc(-c3ccc(C(=O)*)cc3)cc2)cc1; Orn(4R-OH,5R-OH) = O=C([C@H](C[C@@H](O)[C@@H](O)N[*:3])N[*:1])[*:2]; hTyr(3S-OH,4S-OH) = N[C@H](C(=O)O)[C@H](O)[C@@H](O)c1ccc(O)cc1; Pro(3S-OH,4S-Me) = C[C@H]1CN[C@H](C(=O)O)[C@H]1O; Hyp = O=C(O)[C@@H]1C[C@@H](O)CN1

Key:
[1] = type: in vivo, human; conditions: for C24 LD, trough (24 h) concentration after the loading dose / Cmax LD, maximum concentration after loading dose: after 3 mg/kg IV loading dose, day 1, plasma LC-MS/MS
Outline: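 IV infusion over 60 min (≤1.1 mg/min): 3 mg/kg loading dose day 1, then 1.5 mg/kg daily up to day 5. Infants got a 20% alcohol-based form and neonates an alcohol-free water-for-injection form. Venous plasma drawn day 1 (predose, end-infusion, 20–24 h) and days 3–5 (predose to 18–24 h), kept at −80°C, assayed by LC-MS/MS (0.05–20.0 μg/ml). Noncompartmental analysis of doses 3–5; AUC by linear trapezoidal rule; CL = dose/AUC.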

[2] = ref [10], cited from earlier work
[3] = Safety: adverse events and clinical laboratory tests in infants and neonates; type: in vivo, human
[4] = test system: cytochrome P450 enzymatic system; conditions: ref [10]; cited from earlier work
[5] = ref [12], cited from earlier work

SMILES: CCCCCOc1ccc(-c2ccc(-c3ccc(C(=O)N[C@H]4C[C@@H](O)[C@@H](O)NC(=O)[C@@H]5[C@@H](O)[C@@H](C)CN5C(=O)[C@H]([C@@H](C)O)NC(=O)[C@H]([C@H](O)[C@@H](O)c5ccc(O)cc5)NC(=O)[C@@H]5C[C@@H](O)CN5C(=O)[C@H]([C@@H](C)O)NC4=O)cc3)cc2)cc1 [anidulafungin, Anidulafungin] ({pTerphenylCO(4''-OnC5H11)}-[Orn(4R-OH,5R-OH)]T[Hyp][hTyr(3S-OH,4S-OH)]T[Pro(3S-OH,4S-Me)]; lactam 1-C)
- drug accumulation after multiple anidulafungin doses ([1]; comparing trough concentrations after the loading dose and those obtained after multiple doses): not apparent
- Cmax ([1]; human, plasma, iv, 1.5 mg/kg): 4200 ng/mL
- Cmax ([1]; human, plasma, iv, 3 mg/kg): 5000 ng/mL
- level at 24 h ([1]; human, plasma, iv, 3 mg/kg): 2100 ng/mL
- trend in weight-adjusted clearance (CLss) with changes in postmenstrual age ([1]; scatter plot, Figure 3, neonates and infants): No trend was observed
- C24 LD, trough (24 h) concentration after the loading dose ([1]; subject 4, neonate): 2.1 µg/mL
- Cmax LD, maximum concentration after loading dose ([1]; subject 4, neonate): 4000 ng/mL
- C24 LD, trough (24 h) concentration after the loading dose ([1]; subject 6, neonate): 3.2 µg/mL
- Cmax LD, maximum concentration after loading dose ([1]; subject 6, neonate): 5900 ng/mL
- C24 LD, trough (24 h) concentration after the loading dose ([1]; subject 8, neonate): 1.9 µg/mL
- Cmax LD, maximum concentration after loading dose ([1]; subject 8, neonate): 4900 ng/mL
- C24 LD, trough (24 h) concentration after the loading dose ([1]; subject 9, infant): 2.3 µg/mL
- Cmax LD, maximum concentration after loading dose ([1]; subject 9, infant): 7100 ng/mL
- C24 LD, trough (24 h) concentration after the loading dose ([1]; subject 10, infant): 2.4 µg/mL
- Cmax LD, maximum concentration after loading dose ([1]; subject 10, infant): 5000 ng/mL
- C24 LD, trough (24 h) concentration after the loading dose ([1]; subject 11, infant): 1.9 µg/mL
- Cmax LD, maximum concentration after loading dose ([1]; subject 11, infant): 6800 ng/mL
- hepatic metabolism [2, 11]: lacks significant hepatic metabolism
- degradation in the blood [2]: undergoes chemical degradation in the blood
- renal clearance [2]: not renally cleared
- subjects who experienced at least one adverse event ([3]; eight out of 15 subjects, neonates and infants): 53%
- maximum bilirubin level during study drug administration ([3]; other infant with worsening hyperbilirubinemia, baseline 9.1 mg/dL): 10.4 mg/dL
- metabolism by the cytochrome P450 enzymatic system [4]: not metabolized by the cytochrome P450 enzymatic system
- AUCss of older children and adults ([5]; older children (1.5 mg/kg/day) and adults (100 mg/day)): 100000 ng·h/mL
- half life in other pediatric patients ([5]; other pediatric patients): 20 to 24 h
